In ChEMBL document CHEMBL1133168, “Synthesis and SAR of 4-aryl-2-hydroxy-4-oxobut-2-enoic acids and esters and 2-amino-4-aryl-4-oxobut-2-enoic acids and esters: potent inhibitors of kynurenine-3-hydroxylase as potential neuroprotective agents” (J Med Chem, 2000):

Columns and labels:
[1] = target: Kynurenine 3-monooxygenase (Rattus norvegicus) (UniProt O88867); test: Inhibition of Kynurenine-3-hydroxylase enzyme isolated from the rat liver at 10 uM
[2] = target: Kynurenine 3-monooxygenase (Rattus norvegicus, UniProt O88867); test: Inhibition of Kynurenine-3-hydroxylase enzyme isolated from the rat liver
Chain of Kynurenine 3-monooxygenase (O88867 whole entry): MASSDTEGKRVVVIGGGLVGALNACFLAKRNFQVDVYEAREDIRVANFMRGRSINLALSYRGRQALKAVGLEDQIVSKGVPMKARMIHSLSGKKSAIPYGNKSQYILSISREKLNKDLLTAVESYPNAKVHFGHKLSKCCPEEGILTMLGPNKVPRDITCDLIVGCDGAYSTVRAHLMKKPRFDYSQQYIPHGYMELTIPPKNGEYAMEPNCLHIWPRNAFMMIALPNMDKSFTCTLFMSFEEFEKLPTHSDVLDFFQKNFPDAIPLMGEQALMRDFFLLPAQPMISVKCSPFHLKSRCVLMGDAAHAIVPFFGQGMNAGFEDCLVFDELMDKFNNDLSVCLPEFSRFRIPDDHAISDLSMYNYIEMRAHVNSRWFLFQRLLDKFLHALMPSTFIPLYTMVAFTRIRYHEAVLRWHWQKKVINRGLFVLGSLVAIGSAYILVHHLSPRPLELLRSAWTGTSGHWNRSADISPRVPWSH
Summary of the method: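 Enzyme source: P2 mitochondrial pellet from rat liver, resuspended in 0.32 M sucrose. Activity measured as ³HOH release from 3-[³H]-L-kynurenine at its K_m concentration, 37 °C, under conditions linear with time and enzyme protein. Five inhibitor concentrations tested. IC50 taken as the mean of at least 2 experiments run in duplicate, with variation <20%.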

Chain of Kynurenine 3-monooxygenase (Rattus norvegicus) (O88867 whole entry, looked up): as the sequence (O88867 whole entry) above

| Structure (SMILES) | inhibition [1] [%] | IC50 [2] [nM] |
| --- | --- | --- |
| COC(=O)C(=N)/C=C(\O)c1ccc(Br)cc1 | 0 | – |
| N/C(=C\C(=O)c1ccc(F)cc1)C(=O)O | 41 | – |
| NC(CC(=O)c1cccc([N+](=O)[O-])c1)C(=O)O (racemic) | – | 8000 |
| COC(=O)C(=N)/C=C(\O)c1ccc(C)cc1 | 4 | – |
| N/C(=C\C(=O)c1cccc(Cl)c1Cl)C(=O)O | 32 | – |
| COC(=O)C(=O)/C=C(/O)c1ccc(C)cc1 | 12 | – |
| N/C(=C\C(=O)c1ccccc1Cl)C(=O)O | 19 | – |
| COC(=O)C(=N)/C=C(\O)c1ccc(Cl)cc1 | 13 | – |
| COC(=O)C(=N)/C=C(\O)c1ccc(Cl)c(C)c1 | 0 | – |
| COC(=O)C(=O)/C=C(\O)c1ccccc1[N+](=O)[O-] | 1 | – |
| N/C(=C\C(=O)c1ccc(F)c(Cl)c1)C(=O)O | – | 820 |
| COC(=O)C(=N)/C=C(\O)c1ccc(F)c(Cl)c1 | 4 | – |
| COC(=O)C(=O)/C=C(\O)c1ccc(F)cc1 | 22 | – |
| N[C@@H](CC(=O)c1cccc([N+](=O)[O-])c1)C(=O)O | – | 4000 |
| COC(=O)C(=N)/C=C(\O)c1ccc(Cl)c(Cl)c1 | 37 | – |
| COC(=O)C(=N)/C=C(\O)c1ccccc1 | 3 | – |
| COC(=O)C(=N)/C=C(\O)c1ccccc1Cl | 31 | – |
| COC(=O)C(=O)/C=C(\O)c1cccc(F)c1F | – | 8100 |
| COC(=O)C(=N)/C=C(\O)c1cccc(Cl)c1Cl | 33 | – |
| COC(=O)C(=N)/C=C(\O)c1ccc(F)cc1 | 1 | – |
| COC(=O)C(=O)/C=C(\O)c1cccc(Cl)c1Cl | 14 | – |
| N/C(=C\C(=O)c1ccc(Cl)c(Cl)c1)C(=O)O | – | 1000 |
| COC(=O)C(=O)/C=C(\O)c1ccc(Br)cc1 | – | 1900 |
| N/C(=C\C(=O)c1ccc(F)c(F)c1)C(=O)O | – | 1500 |
| COC(=O)C(=N)/C=C(\O)c1ccc(F)c(F)c1 | – | 3600 |

Further lines, results first:

| inhibition [1] [%] | IC50 [2] [nM] | Structure (SMILES) |
| --- | --- | --- |
| 0 | – | COC(=O)C(=N)/C=C(\O)c1cccc(Br)c1 |
| 31 | – | COC(=O)C(=O)/C=C(\O)c1ccccc1Cl |
| – | 7900 | COC(=O)C(=N)/C=C(\O)c1cccc(Cl)c1 |
| 17 | – | N/C(=C\C(=O)c1ccccc1)C(=O)O |
| 0 | – | COC(=O)C(=N)/C=C(\O)c1cccc(F)c1 |
| – | 1900 | COC(=O)C(=O)/C=C(\O)c1cccc(Cl)c1 |
| 24 | – | O=C(O)C(=O)/C=C(\O)c1ccccc1[N+](=O)[O-] |
| – | 1700 | Cc1cc(/C(O)=C/C(=O)C(=O)O)ccc1Cl |
| – | 3300 | COC(=O)C(=O)/C=C(\O)c1ccc(F)c(F)c1 |
| – | 1600 | COC(=O)C(=O)/C=C(\O)c1cccc(F)c1 |
| 33 | – | O=C(O)C(=O)/C=C(\O)c1cccc(Cl)c1Cl |
| 38 | – | COC(=O)C(=O)/C=C(\O)c1ccc(Cl)cc1 |
| – | 320 | O=C(O)C(=O)/C=C(\O)c1cccc(Cl)c1 |
| – | 3000 | O=C(O)C(=O)/C=C(\O)c1ccc(Cl)cc1 |
| 33 | – | N/C(=C\C(=O)c1ccc(Cl)cc1)C(=O)O |
| 23 | – | COC(=O)C(=O)/C=C(\O)c1ccccc1 |
| – | 580 | O=C(O)C(=O)/C=C(\O)c1cccc(F)c1 |
| – | 120 | O=C(O)C(=O)/C=C(\O)c1ccc(F)c(F)c1 |
| – | 2000 | O=C(O)C(=O)/C=C(\O)c1ccc(Cl)c([N+](=O)[O-])c1 |
| – | 1700 | O=C(O)C(=O)/C=C(\O)c1cccc(Br)c1 |
| – | 2400 | N/C(=C\C(=O)c1cccc(Cl)c1)C(=O)O |
| – | 2100 | COC(=O)C(=O)/C=C(\O)c1cccc(Br)c1 |
| – | 2600 | COC(=O)C(=O)/C=C(\O)c1ccc(F)c(Cl)c1 |
| 33 | – | O=C(O)C(=O)/C=C(\O)c1ccccc1Cl |
| – | 270 | O=C(O)C(=O)/C=C(\O)c1ccc(F)c(Cl)c1 |
| – | 11200 | COC(=O)C(=O)/C=C(\O)c1ccc(Cl)c([N+](=O)[O-])c1 |
| – | 1900 | COC(=O)C(=O)/C=C(\O)c1ccc(Cl)c(Cl)c1 |
| 0 | – | O=C(O)C(=O)/C=C(\O)c1ccccc1 |
| – | 4900 | COC(=O)C(=O)/C=C(\O)c1ccc(Cl)c(C)c1 |
